ChEMBL document CHEMBL1156387, “Novel esters of glaucarubolone as inducers of terminal differentiation of promyelocytic HL-60 cells and inhibitors of 7,12-dimethylbenz[a]anthracene-induced preneoplastic lesion formation in mouse mammary organ culture” (J Nat Prod, 2001)

Tests used:
[1] = system: HL-60; test: Antiproliferative activity against human HL60 cells assessed as inhibition of [3H]thymidine incorporation after 4 days by liquid scintillation counter; type: functional, cell-based
Summary of the method: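 HL-60 cells in log phase diluted to 10^5 cells/mL, preincubated 18 h, then exposed to samples in DMSO (final 0.1% v/v; DMSO-only controls) for 4 days. Cells then pulsed with [3H]thymidine (0.5 μCi/mL, 65 Ci/mmol) for 18 h at 37 °C, 5% CO2, harvested onto glass fiber filters, scintillation counted; incorporation per 10^6 cells as % of DMSO control. IC50 from 5–7 concentrations in duplicate.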

[2] = system: HL-60; test: Induction of cell differentiation in human HL60 cells assessed as superoxide anion production after 4 days by NBT reduction assay; type: functional, cell-based; conditions: HL-60, 96 h
Summary of the method: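 Cells diluted to 10^5/mL and recovered overnight were exposed 4 days to samples (0.1% v/v DMSO final). Cell suspension (10^6 cells) was mixed 1:1 with NBT 2 mg/mL plus TPA 1 μg/mL in PBS and held 1 h at 37 °C. Formazan-positive cells were counted microscopically among >200 cells. EC50 from 5–7 concentrations in duplicate; 1α,25-dihydroxyvitamin D3 served as reference.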

[3] = system: HL-60; test: Cytotoxicity against human HL60 cells assessed as loss of membrane integrity after 4 days by trypan blue exclusion assay; type: functional, cell-based; conditions: HL-60, 96 h
Summary of the method: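 After 18 h recovery at 10^5 cells/mL, HL-60 cells were treated 4 days with samples (final DMSO 0.1% v/v). Cells were mixed 1:4 with trypan blue (0.2% w/v in PBS), held at least 5 min at room temperature and counted by hemocytometer. Viability was taken from duplicate samples; IC50 from 5–7 concentrations in duplicate.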

[4] = Inhibition of DMBA-induced preneoplastic lesion formation in a BALB/c mouse mammary organ culture at 2 uM pretreated for 10 days before DMBA-challenge measured after 14 days; type: functional; conditions: Mammary gland
Summary of the method: (§1)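 Female BALB/c mice, 4 weeks old, primed 9 days with estradiol 1 μg plus progesterone 1 mg. Thoracic glands were cultured 10 days with insulin, prolactin, aldosterone and hydrocortisone plus test agent at 2 μM. DMBA 2 μg/mL was given for 24 h on day 3. Regression followed for 14 days in insulin alone. Glands were formalin-fixed and alum carmine-stained. Lesion incidence gave % inhibition versus DMBA control. Toxicity was scored as duct dilation or amorphous disintegration.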

[5] = Toxicity in BALB/c mouse mammary organ culture assessed as morphological changes in mammary gland at 2 uM after 10 days; type: tissue-based; conditions: ex_vivo, 240 h; summary of the method: as §1
[6] = system: HL-60; test: Selectivity index, ratio of cytotoxic IC50 to antiproliferative IC50 for human HL60 cells; type: functional
Summary of the method: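 Index = cytotoxic IC50 (trypan blue, 4-day HL-60 exposure) divided by antiproliferative IC50 ([3H]thymidine incorporation), each from dose–response with at least five points.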

Row | Compound | IC50 [1] | EC50 [2] | IC50 [3] | inhibition at 2 µM [4] | Activity [5] | Ratio IC50 [6]
1 | CCCC(=O)O[C@H]1C(=O)O[C@@H]2C[C@H]3C(C)=CC(=O)[C@@H](O)[C@]3(C)[C@H]3[C@]4(O)OC[C@]32[C@@H]1[C@@H](C)[C@H]4O | > 3000 nM | > 3000 nM | 3000 nM | 82% | Non-toxic | –
2 | CC1=CC(=O)[C@@H](O)[C@]2(C)[C@H]3C4(O)OC[C@@]35[C@@H](C[C@@H]12)OC(=O)C[C@H]5[C@@H](C)[C@H]4O (single isomer, unassigned) [CHAPARRINONE] | 1200 nM | 2400 nM | 5000 nM | 25% | Non-toxic | 4.3
3 | CC1=CC(=O)[C@@H](O)[C@]2(C)[C@H]3[C@]4(O)OC[C@]35[C@H]([C@@H](C)[C@H]4O)[C@@H](OC(=O)CC(C(C)C)C(C)C)C(=O)O[C@@H]5C[C@@H]12 | 75 nM | 55 nM | 150 nM | 40% | Non-toxic | 2
4 | CCC(CC)(CO)C(=O)O[C@H]1C(=O)O[C@@H]2C[C@H]3C(C)=CC(=O)[C@@H](O)[C@]3(C)[C@H]3[C@]4(O)OC[C@]32[C@@H]1[C@@H](C)[C@H]4O | 150 nM | 500 nM | 950 nM | 70% | Non-toxic | 6.5
5 | CC1=CC(=O)[C@@H](O)[C@]2(C)[C@H]3[C@]4(O)OC[C@]35[C@H]([C@@H](C)[C@H]4O)[C@@H](OC(=O)[C@@H](C)CO)C(=O)O[C@@H]5C[C@@H]12 | 600 nM | 1900 nM | 2500 nM | – | – | 4.3
6 | COC(=O)[C@@]12OC[C@]34[C@H]([C@@H](O)[C@@H]1O)[C@@]1(C)CC(=O)C(O)=C(C)[C@@H]1C[C@H]3OC(=O)[C@H](OC(=O)C=C(C)C)[C@@H]24 [BRUSATOL] | – | – | – | – | Non-toxic | –
7 | CC1=CC(=O)[C@@H](O)[C@]2(C)[C@H]3[C@]4(O)OC[C@]35[C@H]([C@@H](C)[C@H]4O)[C@@H](OC(=O)C(C)(C)C(=O)O)C(=O)O[C@@H]5C[C@@H]12 | 3200 nM | > 7000 nM | > 7000 nM | – | – | >2.2
8 | CC[C@](O)(CC(=O)O[C@H]1C(=O)O[C@@H]2C[C@H]3C(C)=CC(=O)[C@@H](O)[C@]3(C)[C@H]3[C@]4(O)OC[C@]32[C@@H]1[C@@H](C)[C@H]4O)C(C)C | 9 nM | 19 nM | 13 nM | 44% | Non-toxic | 1.5
9 | CC1=CC(=O)[C@@H](O)[C@]2(C)[C@H]3[C@]4(O)OC[C@]35[C@H]([C@@H](C)[C@H]4O)[C@@H](OC(=O)C=C(C3CC3)C3CC3)C(=O)O[C@@H]5C[C@@H]12 | 200 nM | 600 nM | 750 nM | – | – | 3.9
10 | COC(=O)[C@]12OC[C@]34[C@H]([C@@H](O)[C@@H]1O)[C@@]1(C)CC(=O)C(O)=C(C)[C@@H]1C[C@H]3OC(=O)[C@H](OC(=O)C=C(C)C)[C@@H]24 [BRUSATOL] | 70 nM | 70 nM | 170 nM | 70% | – | 2.5
11 | CC1=CC(=O)[C@@H](O)[C@]2(C)[C@H]3[C@]4(O)OC[C@]35[C@H]([C@@H](C)[C@H]4O)[C@@H](OC(=O)CC(O)(CC(C)C)CC(C)C)C(=O)O[C@@H]5C[C@@H]12 | 40 nM | > 50 nM | 40 nM | – | – | 1
12 | CC1=CC(=O)[C@@H](O)[C@]2(C)[C@H]3[C@]4(O)OC[C@]35[C@H]([C@@H](C)[C@H]4O)[C@@H](OC(=O)CC3(O)CCCC3)C(=O)O[C@@H]5C[C@@H]12 | 190 nM | 130 nM | 380 nM | – | – | 2.1
13 | CC1=CC(=O)[C@@H](O)[C@]2(C)[C@H]3[C@]4(O)OC[C@]35[C@H]([C@@H](C)[C@H]4O)[C@@H](OC(=O)CC3(O)C(C)(C)CCC3(C)C)C(=O)O[C@@H]5C[C@@H]12 | 40 nM | 25 nM | 50 nM | – | – | 1.3
14 | CC(=O)O[C@H]1C(=O)O[C@@H]2C[C@H]3C(C)=CC(=O)[C@@H](O)[C@]3(C)[C@H]3[C@]4(O)OC[C@]32[C@@H]1[C@@H](C)[C@H]4O [HOLACANTHONE] | 200 nM | 200 nM | 500 nM | – | – | 2.5
15 | CC1=CC(=O)[C@@H](O)[C@]2(C)[C@H]3[C@]4(O)OC[C@]35[C@H]([C@@H](C)[C@H]4O)[C@@H](OC(=O)C3(CO)CC3)C(=O)O[C@@H]5C[C@@H]12 | 1000 nM | 2000 nM | 2800 nM | – | – | 2.9
16 | COC(=O)[C@@]12OC[C@]34[C@H]([C@@H](O)[C@@H]1O)[C@@]1(C)CC(=O)C(O)=C(C)[C@@H]1C[C@H]3OC(=O)[C@H](OC(=O)/C=C(\C)C(C)C)[C@@H]24 [BRUCEANTIN] | 40 nM | 20 nM | 40 nM | 70% | Non-toxic | 1
17 | CC1=CC(=O)[C@@H](O)[C@]2(C)[C@H]3[C@]4(O)OC[C@]35[C@H]([C@@H](C)[C@H]4O)[C@@H](OC(=O)CC(O)(C(C)C)C(C)C)C(=O)O[C@@H]5C[C@@H]12 | 9 nM | 9 nM | 9 nM | – | – | 1
18 | CC1=CC(=O)[C@@H](O)[C@]2(C)[C@H]3[C@]4(O)OC[C@]35[C@H]([C@@H](C)[C@H]4O)[C@@H](OC(=O)C(C)(C)CO)C(=O)O[C@@H]5C[C@@H]12 | 200 nM | 500 nM | 600 nM | – | – | 3.1
19 | CC1=CC(=O)[C@@H](O)[C@]2(C)[C@H]3[C@]4(O)OC[C@]35[C@H]([C@@H](C)[C@H]4O)[C@@H](OC(=O)CC3(O)CCC3)C(=O)O[C@@H]5C[C@@H]12 | 260 nM | 140 nM | 280 nM | 33% | Non-toxic | 1.1
20 | CC[C@](C)(OC(C)=O)C(=O)O[C@H]1C(=O)O[C@@H]2C[C@H]3C(C)=CC(=O)[C@@H](O)[C@]3(C)[C@H]3[C@@H](O)[C@H](O)[C@@]4(C)OC[C@]32[C@@H]14 [QUASSIMARIN] | 60 nM | 90 nM | 130 nM | – | – | 2.2
21 | CC1=CC(=O)[C@@H](O)[C@@]2(C)[C@H]1CC[C@@]13CO[C@]4(C)[C@@H]1C(=O)O[C@H]4[C@H](O)[C@@H]32 [SAMADERIN B] | 400 nM | 1000 nM | > 2000 nM | 0% | Non-toxic | >6
22 | CC1=CC(=O)[C@@H](O)[C@]2(C)[C@H]3[C@]4(O)OC[C@]35[C@H]([C@@H](C)[C@H]4O)[C@@H](OC(=O)[C@H](C)CO)C(=O)O[C@@H]5C[C@@H]12 | 1500 nM | > 6000 nM | 6200 nM | – | – | 4.2
